Experimental data reported in ChEMBL document CHEMBL4725497, “Addition of Fluorine and a Late-Stage Functionalization (LSF) of the Oral SERD AZD9833” (ACS Med Chem Lett, 2020).

Tests used:
[1] = Fraction unbound in human plasma by equilibrium dialysis method; format: ADME, cell-free
Outline: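 Binding was measured by equilibrium dialysis in 10% human plasma, with compound added from a DMSO stock.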

[2] = molecular target: T1, Estrogen receptor (Homo sapiens) (UniProt P03372); experiment: Induction of ERalpha degradation in human MCF7 cells at 0.1 uM incubated for 18 to 22 hrs immuno-fluorescence assay relative to control; format: cell-based
T1 sequence (whole entry): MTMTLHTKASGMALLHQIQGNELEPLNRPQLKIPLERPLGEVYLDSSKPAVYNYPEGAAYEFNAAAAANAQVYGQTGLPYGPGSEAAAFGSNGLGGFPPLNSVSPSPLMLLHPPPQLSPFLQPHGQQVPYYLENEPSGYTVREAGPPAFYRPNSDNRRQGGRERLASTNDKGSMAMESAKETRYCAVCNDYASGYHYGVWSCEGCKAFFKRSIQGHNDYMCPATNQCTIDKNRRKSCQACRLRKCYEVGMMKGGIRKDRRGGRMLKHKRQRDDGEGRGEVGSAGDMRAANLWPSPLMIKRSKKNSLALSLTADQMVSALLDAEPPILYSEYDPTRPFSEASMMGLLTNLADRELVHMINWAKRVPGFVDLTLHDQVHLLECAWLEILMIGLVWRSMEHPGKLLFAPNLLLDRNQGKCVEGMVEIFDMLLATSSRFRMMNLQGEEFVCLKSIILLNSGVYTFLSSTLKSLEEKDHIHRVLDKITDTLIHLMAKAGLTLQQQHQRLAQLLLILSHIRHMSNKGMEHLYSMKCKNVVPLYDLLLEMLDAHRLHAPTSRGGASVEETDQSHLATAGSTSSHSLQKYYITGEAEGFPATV

[3] = Intrinsic clearance in rat hepatocytes assessed rate of metabolism per 10^6 cells; format: ADME, cell-based, Hepatocyte; settings: read-out: CLH
Outline: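 Compound from a DMSO stock was incubated with isolated rat hepatocytes diluted to 1 × 10^6 cells/mL. Rate of metabolism is expressed in μL/min/10^6 cells.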

[4] = Intrinsic clearance in human microsome assessed as rate of metabolism; format: ADME; settings: microsomes
Outline: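 Compound from a DMSO stock was incubated with human liver microsomes. Rate of metabolism is expressed in μL/min/mg.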

[5] = Lipophilicity, log D of compound at pH 7.4 by shake-flask method; format: physicochemical; settings: buffer
Outline: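 logD at pH 7.4 was measured by the shake-flask method.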

Estrogen receptor [6] = molecular target: T2, Estrogen receptor (Homo sapiens, UniProt P03372); experiment: Displacement of fluorescent labelled fluormone ES2 from human recombinant GST tagged ER alpha LBD ( 282 to 595 residues) expressed in baculovirus infected insect cells incubate for 20 mins measured after 1 hr by TR-FRET Lanthascreen assay
T2 sequence (P03372 whole entry): T1 sequence (whole entry)
Outline: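 ER binding was reported as n ≥ 2 determinations, with SEM within 0.3 log units.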

Estrogen receptor [7] = molecular target: T2, Estrogen receptor; experiment: Induction of ERalpha degradation in human MCF7 cells incubated for 18 to 22 hrs by immuno-fluorescence assay; format: cell-based
[8] = Efflux ratio of intrinsic permeability from basolateral to apical side over apical to basolateral side in human Caco2 cells at 7.4:7.4 apical: basolateral pH at 10 uM; format: ADME, cell-based; settings: Caco-2, pH 7.4
[9] = molecular target: T1, Estrogen receptor (Homo sapiens); experiment: Induction of ERalpha degradation in human MCF7 cells at 0.1 uM incubated for 18 to 22 hrs Western blot analysis relative to fulvestrant; format: cell-based
Outline: (§1)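 Western blot read-out of ERα protein loss in MCF-7 and CAMA-1 breast cancer cells treated with compound at 0.1 μM. Degradation expressed as percentage relative to fulvestrant.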

[10] = molecular target: T1, Estrogen receptor (Homo sapiens); experiment: Induction of ERalpha degradation in human CAMA-1 cells at 0.1 uM incubated for 18 to 22 hrs Western blot assay relative to fulvestrant; format: cell-based; outline: as §1
[11] = AUC in rat at 1 mg/kg, po; format: ADME, organism-based; parameters: dose 1 mg/kg; settings: in vivo
Outline: (§2)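 Rats were given 0.5 mg/kg IV in 5% DMSO:95% hydroxylpropyl β-cyclodextrin or 10% DMA:90% Captisol, and 1 mg/kg orally as a 0.1% HMPC/tween suspension or a 10% DMSO:90% cyclodextrin solution. Plasma clearance, Vdss and half-life came from the IV arm; AUC came from the oral arm; bioavailability F (%) was also reported.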

[12] = Oral bioavailability in rat at 1 mg/kg; format: ADME, organism-based; settings: in vivo; outline: as §2
[13] = Volume of distribution at steady state in rat at 0.5 mg/kg or 1 mg/kg, […]; format: ADME, organism-based; settings: in vivo
[14] = Clearance in rat plasma at 0.5 mg/kg, iv and 1 mg/kg, po; format: ADME, organism-based; outline: as §2
[15] = Half-life in rat at 0.5 mg/kg, iv; format: ADME, organism-based; settings: in vivo; outline: as §2

SMILES | fraction unbound [1] | Activity [2] [%] | hepatocyte CLint [3] [µL/min/1e6 cells] | microsomal CLint [4] [µL/min/mg] | logD [5] | IC50 (Estrogen receptor [6]) [nM] | IC50 (Estrogen receptor [7]) [nM] | efflux ratio at 10 µM [8] | Activity [9] [%] | Activity [10] [%] | AUC [11] [µM·h] | bioavailability [12] [%] | Vdss [13] [L/kg] | clearance [14] [mL/min/kg] | half-life [15] [h]
FCCCN1CC(Nc2ccc([C@@H]3c4ccc5[nH]ncc5c4C[C@@H](C(F)F)N3CC(F)F)nc2)C1 | 0.28 | 97 | 32 | 34 |  |  |  |  |  |  |  |  |  |  | 
COc1cc2[nH]ncc2c2c1[C@@H](c1ccc(NC3CN(CCCF)C3)cn1)N(CC(F)(F)F)[C@H](C)C2 | 0.32 | 40 | 6 | 26 | 2.4 | 501 | 2.51 |  |  |  |  |  |  |  | 
C[C@@H]1Cc2c(ccc3[nH]nc(F)c23)[C@@H](c2ccc(NC3CN(CCCF)C3)c(F)n2)N1CC(F)(F)F | 0.068 | 99 | 10 | 44 |  | 1 | 0.0501 |  |  |  |  |  |  |  | 
C[C@@H]1Cc2c(ccc3[nH]ncc23)[C@@H](c2ncc(NC3CN(CCCF)C3)cc2F)N1CC(F)(F)F | 0.16 | 98 | 24 | 19 | 3 | 2 | 0.251 | 7 | 96 | 98 |  |  |  |  | 
C[C@@H]1Cc2c(c(F)cc3[nH]ncc23)[C@@H](c2ccc(NC3CN(CCCF)C3)cn2)N1CC(F)(F)F | 0.19 | 95 | 11 | 8 | 2.7 | 15.8 | 5.01 |  |  |  |  |  |  |  | 
C[C@@H]1Cc2c(ccc3[nH]ncc23)[C@@H](c2ccc(NC3CN(CCCF)C3)c(F)n2)N1CC(F)(F)F | 0.16 | 98 | 36 | 20 | 3 |  |  |  |  |  | 0.22 | 34 | 7.7 | 65 | 1.9
C[C@@H]1Cc2c(cc(F)c3[nH]ncc23)[C@@H](c2ccc(NC3CN(CCCF)C3)cn2)N1CC(F)(F)F | 0.14 | 98 | 20 | 19 | 3.2 | 0.501 | 0.2 |  |  |  |  |  |  |  | 
C[C@@H]1Cc2c(ccc3[nH]nc(F)c23)[C@@H](c2ncc(NC3CN(CCCF)C3)cc2F)N1CC(F)(F)F | 0.054 | 99 | 10 | 34 |  | 1.26 |  | 1.4 |  |  | 0.76 | 60 | 17 | 24 | 9.6
C[C@@H]1Cc2c(ccc3[nH]ncc23)[C@@H](c2ccc(NC3CN(CCCF)C3)cn2)N1CC(F)F |  | 99 |  | 28 |  |  |  |  |  |  |  |  |  |  | 
C[C@@H]1Cc2c(c(O)cc3[nH]ncc23)[C@@H](c2ccc(NC3CN(CCCF)C3)cn2)N1CC(F)(F)F |  | > 80 | 11 | 5 | 2.3 | 39.8 | 126 |  |  |  |  |  |  |  | 
C[C@@H]1Cc2c(ccc3[nH]ncc23)[C@@H](c2ccc(NC3CN(CCCF)C3)cn2)N1CC(F)(F)F [CAMIZESTRANT] |  | 99 |  | 12 | 2.9 |  |  |  | 95 | 98 |  |  |  |  | 
C[C@@H]1Cc2c(ccc3[nH]ncc23)[C@@H](c2ncc(NC3CN(CCCF)C3)cc2F)N1CC(F)(F)CF |  | 98 | 55 | 26 |  |  |  |  |  |  |  |  |  |  | 
